SMILES strings stand for the structures. pIC50: −log10 of the molar value. ≈ marks a conversion by molar mass, not a printed value. A value given as a limit tells only on which side of the number the result lay.

Series [1] in a line: Intrinsic solubility of CPT/HCPT. The settings on record: PBS (CPT); NaD2PO4 buffer (HCPT), aqueous buffer, thermodynamic from solid. The series is classed as physicochemical. The gist of the method: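 Excess solid stirred at room temperature, then undissolved material removed by centrifugation. In PBS: stirred 6 h; supernatant quantified by UV–vis against an absorbance standard curve. In NaD2PO4 (10 mM, pD 7.4): stirred 3 h; supernatant quantified by 1H NMR integration against a known concentration of 1,3,5-benzenetricarboxylic acid as internal reference.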

A short description of series [2]: Solubility enhancement assay with WP6. The series is classed as physicochemical. As to conditions: for solubility at 3 h: NaD2PO4 buffer with WP6, pH 7.4; for solubility enhancement in the presence of WP6: versus intrinsic solubility. The gist of the method:
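Excess solid test compound stirred 3 h at room temperature in NaD2PO4 (10 mM, pD 7.4) containing a known concentration of pillararene host. Undissolved drug removed by centrifugation. Supernatant drug quantified by 1H NMR integration against subsequently added 1,3,5-benzenetricarboxylic acid as internal reference. Each point in triplicate; phase solubility diagrams plotted; enhancement taken relative to intrinsic solubility.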

Series [3] concerns Hela cells. Nature of the series: In vitro cytotoxicity against cancer cells, CCK-8 assay. Type of series: cell-based. The settings on record: Homo sapiens, 24 h. The gist of the method: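 HeLa cells seeded at 4 × 10^3/well and cultured 12 h, then given fresh medium with free test compound, pillararene host alone, or host-loaded test compound for 24 h. Drug range 5 × 10–4–5 × 101 μM; host alone 5 × 10–3–5 × 102 μM. CCK-8 added for 3 h, OD read at 450 nm. Viability was set relative to a medium-only control (100%). IC50 is the concentration giving 50% viability. Mean ± SD, n = 6; Student's t test.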

Compound `CC[C@@]1(O)C(=O)OCc2c1cc1n(c2=O)Cc2cc3cc(O)ccc3nc2-1` [HCPT, 10-hydroxycamptothecin] displayed a solubility in series [1] of 29 µM (≈ 10.6 µg/mL). For the same compound, in series [2], the solubility at 3 h is > 1000 µM and the “solubility enhancement in the presence of WP6” value is given as 40 times. This compound gave a negative-log IC50 (pIC50) in series [3] of 5.89.

For the compound `CC[C@@]1(O)C(=O)OCc2c1cc1n(c2=O)Cc2cc3ccccc3nc2-1` [CPT, 20-(S)-camptothecin], the solubility in series [1] worked out at 5 µM (≈ 1.74 µg/mL). In addition, in series [2], the solubility at 3 h was > 1000 µM and the “solubility enhancement in the presence of WP6” value is on record as 380 times. This compound also gave a negative-log IC50 (pIC50) in series [3] of 6.10.

(Values after PMC6044948 (ACS Omega, 2017).)
